Calls of active or inactive are those of the source. No cut-off for these calls is given here.

The values that follow come from ChEMBL document CHEMBL1146234, “Synthesis and biological evaluation of N-pyrazolyl-N'-alkyl/benzyl/phenylureas: a new class of potent inhibitors of interleukin 8-induced neutrophil chemotaxis” (J Med Chem, 2007).

Test [1] is filed under the species Homo sapiens. Put plainly: Inhibition of pyk2 60-70Kda region in human neutrophils assessed as reduction of IL8 stimulated tyrosin phosphorylation at 0.06 uM after 30 mins. The procedure, abridged: (§1)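 Neutrophils (2.5 × 10⁷ cells/mL) were treated with 10⁻³ M diisopropylfluorophosphate for 30 min at room temperature. They were then incubated 30 min ± compound and stimulated with 10⁻⁷ M IL8 for 0.5 min. Samples were boiled in SDS buffer and run on 7.5-20% SDS-PAGE, then blotted to nitrocellulose. Blots were probed overnight at 4 °C with anti-phosphotyrosine mAb 4G10 and detected by ECL. Ponceau S staining confirmed equal loading.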

Test [2] concerns the target C-C chemokine receptor type 2 (Homo sapiens) (UniProt P41597). Put plainly: Binding affinity to CCR2.
Test [3] addresses T1, Tyrosine-protein kinase ZAP-70 (Homo sapiens) (UniProt P43403).
T1 sequence (whole entry): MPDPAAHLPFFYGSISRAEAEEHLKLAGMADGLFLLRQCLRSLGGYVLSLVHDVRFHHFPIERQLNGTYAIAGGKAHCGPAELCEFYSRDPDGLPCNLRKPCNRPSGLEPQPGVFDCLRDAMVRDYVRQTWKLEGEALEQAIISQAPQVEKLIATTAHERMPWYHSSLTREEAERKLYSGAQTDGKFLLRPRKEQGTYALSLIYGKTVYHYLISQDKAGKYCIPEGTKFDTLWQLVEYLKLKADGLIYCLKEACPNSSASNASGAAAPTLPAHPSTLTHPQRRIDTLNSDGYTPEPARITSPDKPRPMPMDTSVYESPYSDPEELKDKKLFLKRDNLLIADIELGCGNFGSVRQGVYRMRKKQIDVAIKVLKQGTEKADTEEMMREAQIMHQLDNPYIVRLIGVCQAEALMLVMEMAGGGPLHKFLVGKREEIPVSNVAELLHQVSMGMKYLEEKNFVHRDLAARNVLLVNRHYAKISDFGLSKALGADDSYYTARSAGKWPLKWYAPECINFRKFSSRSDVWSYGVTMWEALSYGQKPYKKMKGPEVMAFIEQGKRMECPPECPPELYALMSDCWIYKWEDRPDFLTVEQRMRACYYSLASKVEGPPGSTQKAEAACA
Put plainly: Binding affinity to Zap70.

Test [4] addresses Proto-oncogene tyrosine-protein kinase Src (Homo sapiens) (UniProt P12931). The test can be described thus: Binding affinity to SRC.
Test [5] has as its system Neutrophil. Put plainly: Inhibition of fMLP-induced neutrophil chemotaxis after 45 mins by Boyden chamber assay. Type of test: functional, cell-based. The settings on record: Homo sapiens. The procedure, abridged:
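Leading-front Boyden assay with donor neutrophils. Cells were preincubated 15 min at room temperature ± compound. Then 4 × 10⁵ cells were placed above a 3 µm cellulose ester filter, with IL8 or fMLP below. After 45 min at 37 °C, filters were hematoxylin-stained and the leading-front distance was read at ×400, 5 fields per filter, in duplicate. Net migration = stimulated minus spontaneous. IC₅₀ came from nonlinear regression, ≥3 experiments.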

Test [6] relates to Neutrophil. The test can be described thus: Reduction of IL8-stimulated F-actin polymerization in human neutrophils. Also on record: scale not given: the % may be the effect or the level left. The format is functional. The procedure, abridged: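 Donor neutrophils were incubated ± compound, washed three times, then stimulated 30 min with medium or 100 nM IL8. Cytospins were stained with Alexa Fluor 488-phalloidin and examined by fluorescence microscopy. Mean fluorescence density came from linear per-cell measurement across ≥5 random fields per slide, in duplicate, ≥3 experiments. Values were given as area percentage, mean ± SD.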

The target in test [7] is RAC-alpha serine/threonine-protein kinase (Homo sapiens) (UniProt P31749). Put plainly: Inhibition of IL8-induced Akt phosphorylation in human neutrophils at 0.06 uM. Put shortly: (§2)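 Purified human neutrophils (1 × 10⁷ cells/mL) were pretreated 30 min with compound, then exposed to 10 nM IL8 or none for 5 min at 37 °C. Cells were lysed in NP40 buffer, and protein was quantified by BCA. Then […] protein per lane was run on 12% SDS-PAGE, blotted to nitrocellulose, and probed overnight at 4 °C with anti-phospho-Akt mAb. Detection was by ECL.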
Sequence of RAC-alpha serine/threonine-protein kinase (Homo sapiens) (P31749 whole entry): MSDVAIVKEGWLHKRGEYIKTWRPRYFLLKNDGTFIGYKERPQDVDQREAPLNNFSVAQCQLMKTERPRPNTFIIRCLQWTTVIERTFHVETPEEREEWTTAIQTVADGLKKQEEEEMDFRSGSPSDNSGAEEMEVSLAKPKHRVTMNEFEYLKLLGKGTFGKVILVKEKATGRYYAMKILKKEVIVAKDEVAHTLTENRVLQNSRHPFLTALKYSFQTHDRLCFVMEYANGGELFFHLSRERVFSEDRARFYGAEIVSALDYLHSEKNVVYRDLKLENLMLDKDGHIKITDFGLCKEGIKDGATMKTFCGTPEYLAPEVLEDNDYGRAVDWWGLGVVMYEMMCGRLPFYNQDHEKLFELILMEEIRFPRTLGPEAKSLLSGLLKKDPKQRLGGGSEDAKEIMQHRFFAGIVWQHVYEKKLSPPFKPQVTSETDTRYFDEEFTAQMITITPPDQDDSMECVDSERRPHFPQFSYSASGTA

The species entered for test [8] is Homo sapiens. Put plainly: Inhibition of pyk2 50Kda region in human neutrophils assessed as reduction of IL8 stimulated tyrosin phosphorylation at 0.06 uM after 30 mins. Put shortly: as §1
Test [9] is filed under the species Homo sapiens. The test can be described thus: Inhibition of pyk2 50Kda region in human neutrophils assessed as reduction of IL8 stimulated tyrosin phosphorylation at 0.05 uM after 30 mins. Put shortly: as §1
The species entered for test [10] is Homo sapiens. Put plainly: Inhibition of pyk2 60-70Kda region in human neutrophils assessed as reduction of IL8 stimulated tyrosin phosphorylation at 0.05 uM after 30 mins. Put shortly: as §1
The target in test [11] is RAC-alpha serine/threonine-protein kinase (Homo sapiens) (UniProt P31749). Put plainly: Inhibition of IL8-induced Akt phosphorylation in human neutrophils at 0.05 uM. The procedure, abridged: as §2
Test [12] shares this target. The test can be described thus: Inhibition of IL8-induced Akt phosphorylation in human neutrophils at 0.01 uM. The procedure, abridged:
as §2

The species entered for test [13] is Homo sapiens. Put plainly: Inhibition of pyk2 60-70Kda region in human neutrophils assessed as reduction of IL8 stimulated tyrosin phosphorylation at 0.01 uM after 30 mins. Put shortly: as §1
For test [14], the species on record is Homo sapiens. Put plainly: Inhibition of pyk2 50Kda region in human neutrophils assessed as reduction of IL8 stimulated tyrosin phosphorylation at 0.01 uM after 30 mins. Put shortly: as §1

Sequence of C-C chemokine receptor type 2 (Homo sapiens) (P41597 whole entry, looked up): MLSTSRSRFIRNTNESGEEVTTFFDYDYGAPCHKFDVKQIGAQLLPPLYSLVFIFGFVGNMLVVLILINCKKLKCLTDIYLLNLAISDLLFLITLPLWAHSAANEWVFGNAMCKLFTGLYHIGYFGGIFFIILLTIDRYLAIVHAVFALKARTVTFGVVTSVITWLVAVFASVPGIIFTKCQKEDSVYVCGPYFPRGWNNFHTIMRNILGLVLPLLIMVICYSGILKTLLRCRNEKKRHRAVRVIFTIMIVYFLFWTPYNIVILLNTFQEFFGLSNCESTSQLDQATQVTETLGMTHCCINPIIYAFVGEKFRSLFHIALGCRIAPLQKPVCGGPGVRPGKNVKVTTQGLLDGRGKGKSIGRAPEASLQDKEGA
Sequence of Proto-oncogene tyrosine-protein kinase Src (Homo sapiens) (P12931 2-536 limits assumed): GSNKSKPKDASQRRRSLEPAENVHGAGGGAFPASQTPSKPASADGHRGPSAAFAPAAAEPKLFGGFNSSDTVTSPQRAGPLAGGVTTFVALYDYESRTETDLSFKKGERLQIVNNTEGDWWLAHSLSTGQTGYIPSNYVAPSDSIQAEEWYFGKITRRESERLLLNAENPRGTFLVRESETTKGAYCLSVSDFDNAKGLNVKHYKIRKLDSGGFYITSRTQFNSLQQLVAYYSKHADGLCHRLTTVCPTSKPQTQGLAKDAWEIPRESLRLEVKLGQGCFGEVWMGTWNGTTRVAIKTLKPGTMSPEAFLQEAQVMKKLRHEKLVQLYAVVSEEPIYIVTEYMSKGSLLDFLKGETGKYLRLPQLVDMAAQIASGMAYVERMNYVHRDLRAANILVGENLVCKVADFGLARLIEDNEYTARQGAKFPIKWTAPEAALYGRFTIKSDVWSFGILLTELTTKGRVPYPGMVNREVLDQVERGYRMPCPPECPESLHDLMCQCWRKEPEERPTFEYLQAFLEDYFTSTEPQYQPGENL

One may read the inhibition as the change of the read-out against control, counted positive when it falls. Regarding `CCOC(=O)c1cnn(CC(O)c2ccccc2)c1NC(=O)NC(C)C` (centres undefined), the inhibition came to 53% in the test listed under Homo sapiens [1] and 20% in the test filed under Homo sapiens [8]. Also, the outcome (in [2]; in test [3]; in test [4]; with Neutrophil [5]; in [7]) was inactive. For the same molecule, the Activity in the test with Neutrophil [6] is 97%.

Regarding `CCOC(=O)c1cnn(CC(O)c2ccccc2)c1NC(=O)Nc1ccccc1` (centres undefined), the outcome (in [2]; in test [3]; in [4]; in the test with Neutrophil [5]; in test [11]) was inactive. The inhibition in the test listed under Homo sapiens [9] was 71%; in the test filed under Homo sapiens [10] it was 81%. Further, the Activity in the test with Neutrophil [6] is 97%.

For the molecule `CCOC(=O)c1cnn(CC(O)c2ccccc2)c1NC(=O)NCc1ccccc1` (centres undefined), the result (in test [2]; in test [3]; in [4]; in the test on Neutrophil [5]; in test [12]) was inactive. This molecule yielded an Activity in the test on Neutrophil [6] of 69%. Further, the inhibition in the test filed under Homo sapiens [13] was 63%; in the test listed under Homo sapiens [14], 70%.
